Shown are actives, neighbours in structure and some others; about 1.5% of the full set was active somewhere.
PPC-1+TRAIL kill: kills PPC-1 cancer cells in the presence of TRAIL | PPC-1 cells + TRAIL, ATPLite viability luminescence | cell killing (% activity), % at 4 µM or 5 µM | actives 0.41% (n = 220,000) | AID 1443;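 active = cell killing above 50% in the first pass at 4 µM, then a duplicate retest at 5 µM averaging 50% or more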
Platelet DG rel: modulates dense granule release in human platelets; human platelet-rich plasma, SFLLRN dense granule ATP release, luminescence; inhibition, %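 (compounds screened at 7.5 µM in platelet-rich plasma)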; actives 0.22% (n = 300,000);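 active = mean replicate score, as percent of positive control, at or above 50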
STAT1 blocker: reduces IFN-gamma driven STAT1 reporter signal; inhibition, % at 5.5 µM; AID 920; NIH 3T3 STAT1-luciferase reporter, luminescence; actives 0.35% (n = 200,000);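 active = inhibition above a set limit, the mean inhibition across all tested compounds plus 3 SD, cut at about 34% in these data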
H9c2 TAG inh: inhibitors of triacylglycerol accumulation | H9c2 cells, Nile Red lipid (TAG) fluorescence; cells loaded with 200 µM oleic acid | inhibition, % at 12.5 µM | actives 0.66% (n = 230,000);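 active = pattern-corrected inhibition of lipid staining of at least 50% with the nuclear-stain viability signal not falling by more than 50%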
Lipid droplet: hepatic lipid droplet formation modulation. AML12 mouse hepatocytes, oleate lipid droplets, BODIPY imaging. inhibition, % at 6.5 µM. actives 0.4% (n = 240,000). AID 1656;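 active = lipid droplet intensity inhibited by at least 50%, with more than 500 cells counted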
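Assay system: AML12 hepatocytes (mouse); Probe or stimulus: oleic acid at 100 µM to induce lipid droplet formation; Dosing: compound at 6.5 µM only; Schedule: compound with oleate, overnight; Detection: fluorescence imaging, 20x objective, two fields per well; Measure: % inhibition of lipid droplet signal.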
STAT3 inh: reduces IL-6 driven STAT3 reporter signal; inhibition, % at 5.5 µM; AID 862; U3A cells, IL-6 STAT3-luciferase reporter, luminescence; host cell line lacks STAT1; actives 0.89% (n = 190,000);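 active = inhibition above the mean inhibition across all screened compounds plus 3 SD, cut at about 44% in these data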
PPC1 cytotox: PPC-1 cell cytotoxicity. shares compounds with PPC-1+TRAIL kill. PPC-1 viability, ATPlite luminescence, overnight. cytotoxicity, % at 5 µM. actives 50% (n = 1,200). AID 1447;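 active = reconfirmed compounds whose average cytotoxicity reaches 50% or more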
Of the large screens only hits and unclear results are named; the others gave an inactive call (follow-up assays come after a bar, where shown).

CCc1ccc(Nc2nnc(SCC(=O)Nc3sccc3C(N)=O)s2)cc1	none (no result: H9c2 TAG inh)
O=C(NCc1ccc2c(c1)OCO2)c1cc(-c2ccccc2)on1	none (no result: Platelet DG rel, H9c2 TAG inh) | PPC1 cytotox inactive
CC(C)CNc1ncnc2c1ncn2[C@H]1CN(Cc2cccs2)C[C@@H](CO)O1	none (no result: PPC-1+TRAIL kill, Platelet DG rel, STAT1 blocker, Lipid droplet, STAT3 inh)
Oc1ccc(/C=N/Nc2ccc(C(F)(F)F)cn2)c(O)c1	none (no result: PPC-1+TRAIL kill, STAT1 blocker, H9c2 TAG inh, STAT3 inh)
COCC(C)n1c(C)cc(C(=O)COC(=O)c2ccc(N3CCCC3=O)cc2)c1C (stereo unspecified)	none | PPC1 cytotox inactive
CCC1CCc2c(sc(NC(=O)CSc3nc(-c4ccco4)cc(C(F)(F)F)n3)c2C#N)C1 (stereo unspecified)	none (no result: H9c2 TAG inh) | PPC1 cytotox inactive
COc1ccc(-c2nc(CCl)cs2)cc1	none | PPC1 cytotox inactive
CN(C)CCNC(=O)Cn1nc(C(F)F)cc1C1CC1	none (no result: H9c2 TAG inh) | PPC1 cytotox inactive
N#Cc1c(SCC(=O)N2CCCCC2)nsc1SCC(=O)N1CCCCC1	none | PPC1 cytotox inactive
CCc1nc2c(OCCC3CCCCC3)cccn2c1N(C)C(=O)c1ccc(C)cc1	none (no result: PPC-1+TRAIL kill, Platelet DG rel, STAT1 blocker, Lipid droplet, STAT3 inh)
CCCCOc1ccc(-c2cc(C(=O)NNC(=S)NCC)c3ccccc3n2)cc1	PPC-1+TRAIL kill 89.5, Platelet DG rel 76.9, STAT1 blocker 59.5, STAT3 inh 87.4 (no result: H9c2 TAG inh) | PPC1 cytotox 90.4
COc1ccc(-c2cc(C(=O)OCC(=O)c3c(N)n(C)c(=O)n(C)c3=O)c3ccccc3n2)cc1	none
CCOC(=O)C1C(=O)NCC2CCCC21 (stereo unspecified)	none (no result: H9c2 TAG inh) | PPC1 cytotox inactive
CC1(C)CC(=O)c2sc(NC(=O)c3ccccc3)nc2C1	PPC-1+TRAIL kill 52 (no result: H9c2 TAG inh) | PPC1 cytotox 52
CC(C)NC(=O)c1ccc2c3n(nc2c1)-c1ccccc1CO3	PPC-1+TRAIL kill 90 (no result: STAT1 blocker, H9c2 TAG inh, Lipid droplet, STAT3 inh) | PPC1 cytotox 90
CCc1ccc(Nc2nnc(SCC(=O)NCCN3C(=O)CSC3=O)s2)cc1	none (no result: H9c2 TAG inh) | PPC1 cytotox inactive
CN(C)c1ccc(NC2=C(Cl)C(=O)c3ccccc3C2=O)cc1	none (no result: H9c2 TAG inh) | PPC1 cytotox inactive
COc1cc(-c2[nH]nc3c2C(c2ccoc2)C(C#N)=C(N)O3)cc(OC)c1OC (stereo unspecified)	none (no result: Platelet DG rel, H9c2 TAG inh) | PPC1 cytotox inactive
CCOc1ccc(CCNC(=O)COC(=O)c2[nH]c(C)c(C(C)=O)c2C)cc1OCC	none (no result: PPC-1+TRAIL kill, Platelet DG rel, STAT1 blocker, Lipid droplet, STAT3 inh)
CC(C)[C@@H](CO)NC(=O)c1ccc2c3n(nc2c1)-c1ccccc1CO3	PPC-1+TRAIL kill 71, Platelet DG rel 75 (no result: STAT1 blocker, Lipid droplet, STAT3 inh) | PPC1 cytotox 69
CCOC(=O)c1sc(-c2ccc(OC)cc2)cc1N	none (no result: H9c2 TAG inh) | PPC1 cytotox inactive
COc1ccc(NC(=O)c2cc([N+](=O)[O-])ccc2O)cc1	PPC-1+TRAIL kill 75.0, Platelet DG rel 71.5, STAT1 blocker 93.8, STAT3 inh 104.8 | PPC1 cytotox 76.8
CC(C)CC1NC(=O)c2cccnc2-n2c1nc1cc(F)ccc1c2=O (stereo unspecified)	none (no result: PPC-1+TRAIL kill, Platelet DG rel, STAT1 blocker, Lipid droplet, STAT3 inh)
COc1ccc2sc(NC(=O)c3ccco3)nc2c1	PPC-1+TRAIL kill 53.0, STAT1 blocker 37.7, STAT3 inh 83.8 (no result: H9c2 TAG inh, Lipid droplet) | PPC1 cytotox 59.3
COc1cc(/C=N/Nc2nncn2/N=C/c2ccc(O)c(OC)c2)ccc1O	PPC-1+TRAIL kill 83, Platelet DG rel 56 | PPC1 cytotox 83
CSc1ccc(NC(=O)C2(C)CCN2C(=O)Cc2ccc(C(C)(C)C)cc2)cc1 (stereo unspecified)	none (no result: PPC-1+TRAIL kill, Platelet DG rel, STAT1 blocker, Lipid droplet, STAT3 inh)
CCOC(=O)c1sc(NC(=O)c2cccs2)cc1C	PPC-1+TRAIL kill 59.9 (no result: H9c2 TAG inh) | PPC1 cytotox 59.8
Clc1ccc(/C=N/Nc2nnc(Cl)c3ccccc23)cc1	none (no result: H9c2 TAG inh)
CC1(C(=O)NS(=O)(=O)c2ccccc2C(F)(F)F)CCN1C(=O)CCc1cccs1 (stereo unspecified)	none (no result: PPC-1+TRAIL kill, Platelet DG rel, STAT1 blocker, Lipid droplet, STAT3 inh)
O=C(Nc1cc(S(=O)(=O)Nc2ccc(Cl)cc2)ccc1O)c1ccc(S(=O)(=O)N2CCCCCC2)cc1	none
CCC(=O)Nc1cc2nn(-c3ccccc3)nc2cc1Cl	PPC-1+TRAIL kill 60 | PPC1 cytotox 60
CCN(C(=O)c1ccco1)c1nnc(-c2ccc(OC)cc2)s1	PPC-1+TRAIL kill 68 | PPC1 cytotox 70
COc1nc(OC)nc(N2CCC(C(=O)NCc3cccs3)CC2)n1	none | PPC1 cytotox inactive
CC(=O)Nc1ccc(S(=O)(=O)NC2(C(F)(F)F)C(=O)Nc3c2c(=O)n(C)c(=O)n3C)cc1 (stereo unspecified)	none (no result: H9c2 TAG inh) | PPC1 cytotox inactive
COc1cccc(-c2nc(CCl)cs2)c1	none
CCCCC[C@H](O)/C=C/C1C(=O)C=C[C@H]1C/C=C\CCCC(=O)OC (stereo partly specified)	none (no result: PPC-1+TRAIL kill, Platelet DG rel, STAT1 blocker, Lipid droplet, STAT3 inh)
COc1ccc(S(=O)(=O)NCc2cccnc2)cc1NC(=O)c1ccccc1C	none (no result: PPC-1+TRAIL kill, Platelet DG rel, STAT1 blocker, Lipid droplet, STAT3 inh)
CCc1c(C)sc(NC(=O)c2cc(CC(C)C)on2)c1C#N	none (no result: Lipid droplet) | PPC1 cytotox inactive
Cn1nccc1-c1ccc(C(=O)NCc2ccc(Cl)cc2)c2occc12	none (no result: PPC-1+TRAIL kill, Platelet DG rel, STAT1 blocker, Lipid droplet, STAT3 inh)
O=C(Nc1ccccc1Cl)c1cc(C2CCCN(C(=O)c3ccccc3)C2)on1 (stereo unspecified)	none (no result: PPC-1+TRAIL kill, Platelet DG rel, STAT1 blocker, Lipid droplet, STAT3 inh)
COc1cccc(N=c2oc3ccccc3cc2-c2nc3ccccc3[nH]2)c1	none
Cc1ccc(-c2csc(NC(=O)c3cccc(S(=O)(=O)N4CCN(C)CC4)c3)n2)cc1	none (no result: Lipid droplet)
CCN(CC(=O)Nc1ccc2c(c1)OCCO2)C(=O)COc1ccc(C(C)=O)cc1	none (no result: PPC-1+TRAIL kill, Platelet DG rel, STAT1 blocker, Lipid droplet, STAT3 inh)
CCOC(=O)c1[nH]c2ccc(F)cc2c1NC(=O)C1=COCCO1	none | PPC1 cytotox inactive
COc1ccc(CNC(=O)c2noc3c2CCCCC3)cc1	none (no result: H9c2 TAG inh) | PPC1 cytotox inactive
Cc1ccc(Nc2nc(-c3ccccc3)cs2)nc1	none (no result: PPC-1+TRAIL kill, STAT1 blocker, Lipid droplet, STAT3 inh)
COc1ccc(-c2cc(C#N)nc(Cl)n2)cc1	none (no result: STAT1 blocker, STAT3 inh) | PPC1 cytotox inactive
CCC(=O)Nc1cnc(NC(=O)c2cccc(F)c2)cc1C	none | PPC1 cytotox inactive

Assay outcomes from PubChem.
